# Measurements collected from several papers.
# Each line is one published result; the experiments were not run side by side.
# Cell line: HEK293
# Observed: cell growth or viability
SMILES,technique,concentration,time,quantity,result
CC(C)C[C@H](NC(=O)[C@H](Cc1ccccc1)NC(=O)c1cnccn1)B(O)O,resazurin,,48 h,CC50,0.008 µM
COC1=CC2=[N+](C)CCc3c[nH]c(c32)C1=O,MTT,,72 h,CC50,12.5 µM
O=C(Nc1ccc([N+](=O)[O-])cc1)c1ccc(F)cc1,resazurin,,48 h,CC50,> 20 µM
O=C1C(NCCc2c[nH]c3ccccc23)=CC2=NCCc3c[nH]c1c32,MTT,,72 h,CC50,3.1 µM
COc1ccc2c(c1)c(=O)c(C(=O)NN)cn2Cc1ccccc1,resazurin,,48 h,CC50,> 20 µM
O=C(Nc1cccc([N+](=O)[O-])c1)c1ccc(C(F)(F)F)cc1,resazurin,,48 h,CC50,> 20 µM
NC1=CC2=NCCc3c[nH]c(c32)C1=O,MTT,,72 h,CC50,0.1 µM
O=C(Nc1ccc(Cl)c(Cl)c1)c1cccc(C(F)(F)F)c1,resazurin,,48 h,CC50,10.1 µM
O=C1c2[nH]cc3c2C(=NCC3)c2c(-c3ccc(O)cc3)c[nH]c21,MTT,,72 h,CC50,0.2 µM
NNC(=O)c1cn(Cc2ccccc2)c2ccc(Oc3ccccc3)cc2c1=O,resazurin,,48 h,CC50,> 20 µM
O=C(Nc1cccc([N+](=O)[O-])c1)c1cccc(C(F)(F)F)c1,resazurin,,48 h,CC50,> 20 µM
COc1ccccc1C(=O)/C=C/c1cn(Cc2cn(-c3ccnc4cc(Cl)ccc34)nn2)c2ccccc12,MTT,100 µM,24 h,viability,> 90%
CCCc1cc(=O)oc2cc(OCc3cc(=O)c(O)co3)ccc12,CCK-8,36 µM,24 h,viability,94%
O=C(Nc1ccc(Br)nn1)c1cccc(F)c1,resazurin,,48 h,CC50,> 20 µM
O=C(N/N=C/c1ccc([N+](=O)[O-])o1)c1cn(Cc2ccccc2)c2ccc([N+](=O)[O-])cc2c1=O,resazurin,,48 h,CC50,> 20 µM
